This is a sample that favours compounds with a hit; in the whole collection about 2.7% have one here.
E-sel inducer: induces E-selectin expression in human endothelial cells; P16581; HUVEC E-selectin immunofluorescence imaging; normalized: neutral wells 0, TNF-alpha wells 100; activation, % at 7.58 µM; 260,000 tested, 0.37% active; AID 686992;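 active = mean E-selectin-positive cell signal at least 10% of the positive control, reached in at least 60% of replicates, without over 20% cell loss; inconclusive = no rule given, readout overlaps actives, possibly toxicity-flagged; inactive = the rest, including those meeting only one limit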
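Assay system: HUVEC primary endothelial cells. Input: 3,000 HUVEC seeded per well. Doses: one compound dose added by pin transfer. Read-out basis: % PE-positive cells. Benchmarks: TNF-alpha high, DMSO low. Detection: immunofluorescence imaging. Buffer or medium: EGM-2, gelatin.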
F508del corr: correctors of CFTR F508del function in bronchial epithelial cells | activity (quench increase), % at 7.58 µM | CFBE cells, YFP halide quenching; stimulated with forskolin plus potentiator P3; % fluorescence drop versus neutral controls | 350,000 tested, 0.36% active;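 active = mean added fluorescence quench of at least 8% versus neutral control, with both replicates also reaching 8%; inconclusive = only one of the mean or replicate conditions met; inactive = mean below 8% and not both replicates reaching 8%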;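 note: cells transiently co-express mutant CFTR-F508del with the halide-sensitive YFP; corrector assay measuring rescue of mutant channel to the surface after 24 h compound exposure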
HIV Env fusion: blocks HIV Env-driven cell-cell fusion. HeLa-JRFL Env/CEM21 cell fusion, luciferase. inhibition, % at 12.3 µM. 360,000 tested, 1.1% active. AID 651610;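 active = mean replicate inhibition score of at least 50 and every replicate individually at or above 50; inconclusive = only one of the two criteria met; inactive = mean below 50 and not all replicates reaching 50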
S100A4 MyoIIA: S100A4-myosin IIA interaction inhibition. P26447. S100A4/TAMRA-MyoIIA peptide fluorescence polarization. inhibition, % at 10.7 µM. 360,000 tested, 0.14% active. AID 652163;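 active = mean inhibition of at least 70% across replicates, with every replicate also reaching that level; inconclusive = mean inhibition reaches 70% but some replicates fall short; inactive = mean inhibition below 70%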
Target sequence (P26447 whole entry, looked up): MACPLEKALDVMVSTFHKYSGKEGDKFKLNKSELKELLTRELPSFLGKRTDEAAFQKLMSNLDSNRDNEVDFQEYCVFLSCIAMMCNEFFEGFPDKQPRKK
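Compound dosing: one dose per compound; test system: human S100A4 monomer with TAMRA-labelled myosin IIA peptide; probe or stimulus: TAMRA-labelled myosin IIA heavy-chain peptide probe, 5 nM; medium: HEPES buffer with Ca2+, pH 7.2; schedule: 5 min incubation before reading; benchmarks: neutral control DMSO, positive control TFP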
FGF22 binding: FGF22 (human) thermal shift binding; Q9HCT0; recombinant FGF22 thermal shift, SYPRO orange fluorescence; percent of sucrose octasulfate shift, DMSO zero; activity (Tm shift, normalised), % at 9.99 µM; 340,000 tested, 1.5% active;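 active = mean Tm shift, scaled 0 neutral to 100 positive control, at about 1.3% or above, every replicate too, limit read from the data; inconclusive = no clear call, values can overlap the other calls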
Target sequence (Q9HCT0 whole entry, looked up): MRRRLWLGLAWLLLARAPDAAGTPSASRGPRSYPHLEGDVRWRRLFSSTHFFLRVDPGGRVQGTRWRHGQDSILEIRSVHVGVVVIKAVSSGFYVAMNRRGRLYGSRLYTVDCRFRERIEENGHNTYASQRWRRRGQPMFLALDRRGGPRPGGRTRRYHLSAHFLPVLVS
Each line names hits and unclear results; the compound was inactive in the other large screens; [ ] = another dose, or the depositor's remark.

COc1ccc(S(=O)(=O)N2CCN(C(=S)NC3CCCCC3)CC2)cc1	FGF22 binding 43.3
COc1ccc(CC(=O)NCCc2ccc3c(c2)OCO3)cc1OC	none (no result: E-sel inducer)
CCOC(=O)c1[nH]c(C)c(C(=O)OCC)c1C	none
NC(=O)NC(CC(=O)NCCCc1ccccc1)c1ccccc1Cl (stereo not given)	FGF22 binding 43.5
CO[C@H]1CN(C)C(=O)c2ccc(NC(C)=O)cc2OC[C@@H](C)N(C(=O)c2ccc(F)cc2)C[C@@H]1C	none
Cn1nc(C2CC2)cc1NC(=O)C1(C)CCN1C(=O)CC(c1ccccc1)c1ccccc1 (stereo not given)	none (no result: HIV Env fusion)
C[C@@H]1CCCCO[C@H](CN(C)C(=O)C2CCCCC2)[C@@H](C)CN([C@@H](C)CO)C(=O)c2cc(NC(=O)Cc3ccccc3)ccc2O1	none
CCOC(=O)[C@@H]1[C@H]2COc3ccccc3[C@@H]2N2C(=O)N(c3cccc(Cl)c3)C(=O)[C@@]12C	HIV Env fusion 55
COc1ccc2nc(C)cc(Sc3nc4ccccc4s3)c2c1	HIV Env fusion 58 (no result: E-sel inducer)
CCCCCCCCCC[n+]1cccc2c3ccccc3ccc21	HIV Env fusion 58.9
O=C1NCCN1Cc1ccc(Cl)cc1	FGF22 binding 43.7
Cc1ccccc1S(=O)(=O)NCC[C@H]1CC[C@H](NC(=O)C2CCC2)[C@H](CO)O1	S100A4 MyoIIA 102.1
COc1ccc(S(=O)(=O)Nc2ccc3c(c2)C(=O)N([C@@H](C)CO)C[C@H](C)[C@@H](CN(C)C(=O)Nc2cccc4ccccc24)O3)cc1	E-sel inducer 80 (no result: HIV Env fusion)
C[C@H]1CN([C@@H](C)CO)C(=O)Cc2cc(NC(=O)NC3CCCCC3)ccc2O[C@@H]1CN(C)C(=O)Nc1ccc(C(F)(F)F)cc1	none
C[C@H]1CN([C@@H](C)CO)C(=O)c2cc(-c3ccncc3)cnc2O[C@@H]1CN(C)C(=O)c1ccc(F)cc1	none
COc1ccc(C#Cc2cnc3c(c2)C(=O)N([C@H](C)CO)C[C@H](C)[C@H](CN(C)C(=O)Nc2cccc4ccccc24)O3)cc1OC	none
c1ccc(CSc2ccc(-c3cccs3)nn2)nc1	FGF22 binding 44 (no result: E-sel inducer)
COc1ccc(CCC(C)NCC(C)c2ccccc2)cc1 (stereo not given)	none (no result: E-sel inducer)
CN1C(=O)c2cc(NC(=O)C3CCCC3)ccc2OC[C@@H]2O[C@@H](CC(=O)NCC3CC3)CC[C@H]21	none
COCCNC(=O)NC12CC3CC(CC(C3)C1)C2	none (no result: E-sel inducer)
Cc1ccc(C(=O)NC(=S)NNC(=O)c2ccccc2O)cc1	F508del corr 9.7
Cc1onc(-c2ccccc2)c1C(=O)Nc1sc2c(c1C#N)CCC2	HIV Env fusion 66.5 (no result: E-sel inducer, F508del corr, S100A4 MyoIIA, FGF22 binding)
CO[C@@H]1CN(C)C(=O)c2ccc(NC(=O)C3CC3)cc2OC[C@H](C)N(Cc2cncnc2)C[C@H]1C	none (no result: HIV Env fusion, S100A4 MyoIIA, FGF22 binding)
CCC1(O)C(=O)OCc2c1cc1n(c2=O)Cc2cc3c(N)cccc3nc2-1 (stereo not given)	HIV Env fusion 67.9
OCCC1CN(Cc2nc3c(s2)CCCC3)CCN1CCc1ccccc1 (stereo not given)	FGF22 binding 43.5 (no result: E-sel inducer)
CO[C@H]1CN(C)C(=O)c2ccc(NC(=O)C3CC3)cc2OC[C@@H](C)N(C(C)=O)C[C@@H]1C	HIV Env fusion 62[16.7 µM] (no result: FGF22 binding)
O=C(Nc1cccc(C2=NCCN2)c1)Nc1cccc(C2=NCCN2)c1	F508del corr 8.3
CCCCc1c(-c2ccccc2OC)ncn1CCc1ccccc1OC	none
COc1ccc(S(=O)(=O)Nc2ccc3c(c2)C(=O)N([C@H](C)CO)C[C@@H](C)[C@H](CN(C)Cc2ccc(Cl)c(Cl)c2)O3)cc1	E-sel inducer 40
COc1cccc(CNC(=O)CN2C(=O)COc3ccc(S(=O)(=O)N4CCCC4)cc32)c1	none (no result: E-sel inducer)
NC(=S)N=Nc1c(O)n(CCCl)c2ccc(Cl)cc12	FGF22 binding 44
CCOc1ccc(NC(=O)Nc2cnccn2)cc1	FGF22 binding 43.5
CC(C)NC(=O)Nc1ccc2c(c1)C(=O)N([C@H](C)CO)C[C@@H](C)[C@H](CN(C)C(=O)Nc1ccc(C(F)(F)F)cc1)OCCCC[C@@H](C)O2	none
C[C@H](CO)N1C[C@H](C)[C@@H](CN(C)Cc2ccc3c(c2)OCO3)Oc2ccc(NC(=O)CCN3CCOCC3)cc2CC1=O	none (no result: E-sel inducer)
